Data reported in ChEMBL document CHEMBL5042498, “Development of 3-(4-Chlorophenyl)-1-(phenethyl)urea Analogues as Allosteric Modulators of the Cannabinoid Type-1 Receptor: RTICBM-189 is Brain Penetrant and Attenuates Reinstatement of Cocaine-Seeking Behavior” (J Med Chem, 2022).
Calls of active or inactive are those of the source. No cut-off for these calls is given here.

Assays:
[1] = Metabolic stability in rat liver microsomes assessed as half life in presence of NADPH measured upto 45 mins by LC-MS/MS analysis; type: ADME, Microsome; details: 0.75 h
Method in brief: (§1)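 Rat liver microsomes (0.5 mg/mL protein) in 100 mM potassium phosphate, pH 7.4, at 37 °C with 1 mM NADPH. Samples were taken at 0, 5, 15, 30 and 45 min, quenched with acetonitrile and analysed by LC/MS/MS. Half-life and clearance were derived from two independent experiments in duplicate.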

Rattus norvegicus = experiment: Attenuation of cocaine reinstatement in 7 day cocaine treated Sprague-Dawley rat assessed as reduction in cocaine seeking behaviour at 10 mg/kg, ip treated for 10 mins prior to administration of cocaine priming injection; type: functional, organism-based
Method in brief: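 Male Sprague-Dawley rats (280-300 g) with jugular catheters self-administered cocaine (0.75 mg/kg/inf, FR1 raised to FR5) in 2-h sessions for 14 days, then underwent 7 days of extinction. On the test day, compound (10 mg/kg) or vehicle was given 10 min before a priming cocaine injection (10 mg/kg i.p.), and lever responding was measured.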

[2] = Apparent permeability across basolateral to apical side in MDCK-MDR1 cells at 10 uM measured upto 90 mins by LC-MS/MS analysis; type: ADME, cell-based, Canis lupus familiaris; details: dog, mdck-mdr1, 1.5 h
Method in brief: (§2)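 MDCK-MDR1 cells (passage 5) were grown 3 days on polycarbonate Transwell supports and equilibrated 30 min at 37 °C in HBSS with 10 mM HEPES and 0.25% BSA, pH 7.4, before TEER was measured. Test article at 10 μM was placed in the donor chamber (apical or basolateral), with light agitation at 37 °C. Receiver samples were taken at 30, 60 and 90 min and analysed by LC-MS/MS. Papp = (dQ/dt)/(A·Ci·60). References were atenolol, propranolol and digoxin.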

[3] = Apparent permeability across apical to basolateral side in MDCK-MDR1 cells at 10 uM measured upto 90 mins by LC-MS/MS analysis; type: ADME, cell-based, Canis lupus familiaris; details: dog, mdck-mdr1, 1.5 h; method in brief: as §2
[4] = Metabolic stability in rat liver microsomes assessed as clearance in presence of NADPH measured upto 45 mins by LC-MS/MS analysis; type: ADME, Microsome; details: 0.75 h; method in brief: as §1
Cannabinoid receptor 1 [5] = biological target: T1, Cannabinoid receptor 1 (Homo sapiens, UniProt P21554); experiment: Allosteric antagonist activity at human CB1 receptor expressed in CHO-RD-HGA16 cells overexpressing Galpha16 assessed as inhibition of CP55940-stimulated calcium mobilization incubated for 15 mins FLIPR assay; type: functional, cell-based
Cannabinoid receptor 1 [6] = biological target: T1, Cannabinoid receptor 1; experiment: Allosteric antagonist activity against human CB1 receptor expressed in HEK293 cells membrane measured after 60 mins by [35S]GTPgammaS binding assay; type: functional, cell membranes
Method in brief: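 Membranes from HEK293 cells expressing hCB1 are used in assay buffer (50 mM Tris, 3 mM MgCl2, 0.2 mM EGTA, 100 mM NaCl, 1 mg/ml BSA, pH 7.4). They are preincubated 10 min, then incubated 60 min at 30 °C with 30 μM GDP, 0.1 nM [35S]GTPγS, 100 nM CP55,940 and serially diluted compound (0.1% DMSO final). Nonspecific binding is set with 30 μM unlabeled GTPγS. Reactions are filtered. Data are normalized to CP55,940 alone and fitted by 3-parameter regression; mean of ≥3 experiments in duplicate.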

[7] = biological target: Cannabinoid receptor 2 (Homo sapiens) (UniProt P34972); experiment: Agonist activity at human CB2 receptor CP55940-stimulated calcium mobilization at 10 uM incubated for 15 mins FLIPR assay relative to control; type: functional
Method in brief: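 CB2 agonist screen in CHO-RD-HGA16 cells stably expressing human CB2, loaded with Calcium 5 dye for 45 min at 37 °C. Cells were pretreated 15 min with vehicle, then the test compound was added at a single concentration. Fluorescence was read on FLIPR every 1 s for 90 s (485/525 nm). Response is expressed as % of CP55,940 Emax.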

[8] = biological target: Cannabinoid receptor 2 (Homo sapiens) (UniProt P34972); experiment: Antagonist activity at human CB2 receptor CP55940-stimulated calcium mobilization incubated for 15 mins FLIPR assay; type: functional; set-up: concentration or dose not given beside the values
Method in brief: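 CB2 antagonist screen in human CB2 CHO-RD-HGA16 cells loaded with Calcium 5 dye. Cells were pretreated 15 min at 37 °C with the test compound at a single concentration (10 μM), then challenged with CP55,940 at its EC80 during the FLIPR read (90 s, 485/525 nm). Response is expressed as % inhibition of the CP55,940 EC80 signal.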

Cannabinoid receptor 1 [9] = biological target: T1, Cannabinoid receptor 1; experiment: Antagonist activity at N-terminal tagged human CB1 receptor transfected with HEK293 cells assessed as forskolin-stimulated cAMP level in presence of CP55940 by BRET assay; type: functional, cell-based
Method in brief: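 HEK293 cells stably expressing hCB1 (3HA-tagged at Otago, untagged at RTI) are transiently transfected with the CAMYEL BRET cAMP sensor. Cells are serum-starved 30 min and given 5 μM coelenterazine H final. Compound dilutions are added together with 5 μM forskolin and 1 μM CP55,940. BRET (460/535) is read for about 20 min at 37 °C.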

[10] = Plasma protein binding in rat; type: ADME, cell-free
[11] = Aqueous solubility of compound; type: physicochemical; details: buffer
[12] = Toxicity in Sprague-Dawley rat assessed as reduction in locomotion at 10 mg/kg, ip; type: organism-based; details: in vivo
Method in brief: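 Rats received 10 mg/kg i.p. compound or vehicle 15 min before being placed in locomotion chambers, after at least three days of handling. Locomotor activity was recorded for 30 min and analysed by two-way ANOVA.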

[13] = Cmax in Sprague-Dawley rat brain at 10 mg/kg, ip measured upto 24 hrs post dose by LC-MS/MS analysis
[14] = Tmax in Sprague-Dawley rat brain at 10 mg/kg, ip measured upto 24 hrs post dose by LC-MS/MS analysis
[15] = Cmax in Sprague-Dawley rat plasma at 10 mg/kg, ip measured upto 24 hrs post dose by LC-MS/MS analysis
[16] = Tmax in Sprague-Dawley rat plasma at 10 mg/kg, ip measured upto 24 hrs post dose by LC-MS/MS analysis
[17] = AUC infinity in Sprague-Dawley rat brain 10 mg/kg, ip measured upto 24 hrs post dose by LC-MS/MS analysis
[18] = Clearance in Sprague-Dawley rat plasma at 10 mg/kg, ip measured upto 24 hrs post dose by LC-MS/MS analysis
[19] = AUC infinity in Sprague-Dawley rat plasma 10 mg/kg, ip measured upto 24 hrs post dose by LC-MS/MS analysis
[20] = Elimination half life in Sprague-Dawley rat plasma 10 mg/kg, ip measured upto 24 hrs post dose by LC-MS/MS analysis

T1 sequence (P21554 whole entry): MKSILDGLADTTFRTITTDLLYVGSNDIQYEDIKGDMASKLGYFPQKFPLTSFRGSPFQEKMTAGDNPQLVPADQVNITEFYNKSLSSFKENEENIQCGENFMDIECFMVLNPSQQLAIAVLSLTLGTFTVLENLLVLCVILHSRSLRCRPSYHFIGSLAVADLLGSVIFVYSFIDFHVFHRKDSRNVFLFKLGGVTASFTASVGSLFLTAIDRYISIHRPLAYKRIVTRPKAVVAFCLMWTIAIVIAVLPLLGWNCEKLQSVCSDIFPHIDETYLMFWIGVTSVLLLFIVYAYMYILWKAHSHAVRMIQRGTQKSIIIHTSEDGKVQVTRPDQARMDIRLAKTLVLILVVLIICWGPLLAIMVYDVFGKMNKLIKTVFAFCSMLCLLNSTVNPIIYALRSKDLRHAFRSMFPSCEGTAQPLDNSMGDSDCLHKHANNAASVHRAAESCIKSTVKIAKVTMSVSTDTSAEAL
Chain of Cannabinoid receptor 2 (Homo sapiens) (P34972 whole entry): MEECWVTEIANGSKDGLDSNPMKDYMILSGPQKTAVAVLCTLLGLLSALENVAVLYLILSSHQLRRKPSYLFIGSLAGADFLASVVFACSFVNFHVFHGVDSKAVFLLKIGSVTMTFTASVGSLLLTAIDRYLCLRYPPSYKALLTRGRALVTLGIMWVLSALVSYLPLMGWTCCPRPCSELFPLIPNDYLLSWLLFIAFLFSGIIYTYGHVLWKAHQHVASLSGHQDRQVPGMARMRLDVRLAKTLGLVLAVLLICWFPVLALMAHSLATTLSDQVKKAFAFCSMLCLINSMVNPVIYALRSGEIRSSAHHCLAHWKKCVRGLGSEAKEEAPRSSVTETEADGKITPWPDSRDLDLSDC

For `O=C(NCCc1cccc(Cl)c1)Nc1ccc(Cl)cc1`, which t1/2 [1] is on record?
Its t1/2 is 14.9 min.

What about the Activity (Rattus norvegicus) of the same compound?
The Activity was “Active”.

And the Papp [2]?
Its Papp is 21.3 10^-6 cm/s.

And the Papp [3]?
The Papp was 19.2 10^-6 cm/s.

What about the CLH [4] of the same compound?
The CLH was 99.3 µL/min/mg.

What about the IC50 (Cannabinoid receptor 1 [5]) of the same compound?
The IC50 was 28.8 nM.

And the IC50 (Cannabinoid receptor 1 [6])?
Its IC50 is 5130 nM.

And the Emax [7]?
The Emax was under 20%.

What about the Activity [8] of the same compound?
Its Activity is under 35%.

What about the IC50 (Cannabinoid receptor 1 [9]) of the same compound?
The IC50 was 1510 nM.

What about the PPB [10] of the same compound?
The PPB was 99.6%.

What about the solubility [11] of the same compound?
Its solubility is under 1 µM.

And the Activity [12]?
The Activity was “Non-Toxic”.

And the Cmax [13]?
The Cmax was 595 ng/mL.

And the Tmax [14]?
The Tmax was 24 min.

And the Cmax [15]?
The Cmax was 288 ng/mL.

And the Tmax [16]?
The Tmax was 24 min.

What about the AUC(0-inf) [17] of the same compound?
The AUC(0-inf) was 1440 ng·h/mL.

And the CL/F [18]?
The CL/F was 241 mL/min/kg.

What about the AUC(0-inf) [19] of the same compound?
The AUC(0-inf) was 715 ng·h/mL.

And the half-life [20]?
The half-life was 37.8 min.
